Results as given in publication PMC3646928 (Peptides, 2013).

What was measured:
[1] = test system: protein-free HJ DNA; assay: Non-competitive HJ band shift; format: binding
[2] = test system: E. coli MG1655 cells; assay: Bacterial TUNEL assay; format: cell-based; conditions: highest concentration tested, 1.5 hours
Method in brief: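 E. coli MG1655 grown as for MIC testing: overnight culture diluted 1:100 in Mueller Hinton broth, grown to OD600 0.08–0.1, then exposed to peptide for 1.5 h. Cells pelleted and resuspended in 1× PBS. TdT labels 3′-OH ends with fluorescein-dUTP; TOTO-3 counterstains DNA. Flow cytometry (488 nm FITC, 633 nm APC; 50,000 events). TUNEL-positive expressed as fraction of TOTO-3-positive cells, normalized to DMSO-treated cells.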

Row | Substance | shift of protein-free HJ DNA in EMSA (specific shift) [1] | TUNEL-positive cells [2] [%]
1 | KWWRGGRWWK | caused a change in the mobility of protein-free HJ DNA similar to shifts seen with (WRWYCR)2 | –
2 | WRWYCR | – | 75.6 ± 2.2
3 | WRWYGGYWRW | Neither WRWYGGYWRW nor WYCRGGRCYW caused specific shifts at low peptide concentrations | –
4 | WYCRGGRCYW | Neither WRWYGGYWRW nor WYCRGGRCYW caused specific shifts at low peptide concentrations | –
